Measurements taken from ChEMBL document CHEMBL1926504, “Design, synthesis, and evaluation of novel small molecule inhibitors of the influenza virus protein NS1” (Bioorg Med Chem, 2012).
Active and inactive are the calls of the source. No cut-off for these calls is given here.

Key:
Influenza A virus [1] = assay: Antiviral activity against Influenza virus A/PR/8/34 infected in MDCK cells assessed as reduction in viral titer after 48 hrs by hemagglutinination assay; type: functional; details: for Activity: A/Puerto Rico/8/1934(H1N1)
Procedure, shortened: (§1)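 MDCK monolayers grown to confluence in Iscove medium with 10% FBS and 2 mM L-glutamine. Infected with A/PR/8/34 at MOI 0.1 for 48 h in growth medium with 0.3% BSA, 0.22% bicarbonate and TPCK-trypsin. Compound or DMSO added at the start of infection and kept throughout. Supernatant titre measured by TCID50 on MDCK cells using hemagglutination (Reed–Muench).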

Influenza A virus [2] = assay: Antiviral activity against Influenza virus A/PR/8/34 infected in MDCK cells assessed as reduction in viral titer at 50 uM after 48 hrs by hemagglutinination assay relative to untreated control; type: functional, A/Puerto Rico/8/1934(H1N1)
Procedure, shortened: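 MDCK monolayers infected with A/PR/8/34 at MOI 0.1 for 48 h, with 50 µM compound throughout. Supernatant logTCID50 determined by hemagglutination (Reed–Muench). Fold decrease obtained by subtracting each logTCID50 from the DMSO-control value and taking the inverse log.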

MDCK = assay: Cytotoxicity against MDCK cells up to 100 uM after 48 hrs; type: cell-based, Canis lupus familiaris; details: dog
Influenza A virus [3] = assay: Antiviral activity against Influenza virus A/PR/8/34 infected in MDCK cells assessed as reduction in viral titer at 50 uM after 48 hrs by hemagglutinination assay; type: functional, organism-based; details: A/Puerto Rico/8/1934(H1N1)
Procedure, shortened: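 Confluent MDCK monolayers infected with A/PR/8/34 at MOI 0.1, with compound at 50 µM present for the entire 48 h. Viral titre in supernatants expressed as logTCID50, read by hemagglutination on MDCK cells (Reed–Muench). DMSO-treated infected cells served as control.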

Influenza A virus [4] = assay: Antiviral activity against Influenza virus A/PR/8/34 infected in MDCK cells assessed as log reduction in viral replication at 1 uM after 48 hrs by hemagglutinination assay relative to control; type: functional, A/Puerto Rico/8/1934(H1N1); procedure, shortened: as §1

## O=C(NCCCc1ccccc1)c1ccccc1Br
Influenza A virus [1]
  Activity: inactive

## O=C(NCCCc1ccccc1)c1ccc2c(c1)OCO2
Influenza A virus [1]
  Activity: Active

## Nc1ccc([N+](=O)[O-])cc1C(=O)NCCCc1ccccc1
Influenza A virus [1]
  Activity: Active

## O=C(N/N=C/c1ccc2c(c1)CCC2)c1ccccc1O
Influenza A virus [2]
  fold change (FC): 25
MDCK
  Activity: Non-toxic
Influenza A virus [3]
  Activity: Active
Influenza A virus [1]
  log10 TCID50: 7.1

## O=C(NCCCc1ccccc1)c1ccccn1
Influenza A virus [1]
  Activity: Active

## O=C(N/N=C/c1ccc([N+](=O)[O-])cc1)c1ccccc1O
Influenza A virus [3]
  Activity: Active

## O=C(NCCCc1ccccc1)c1ccc(O)cc1
Influenza A virus [2]
  fold change (FC): 100
Influenza A virus [1]
  log10 TCID50: 6.5

## COc1ccccc1C(=O)NCCCc1ccccc1
Influenza A virus [2]
  fold change (FC): 500
Influenza A virus [1]
  log10 TCID50: 5.8

## O=C(N/N=C/c1ccc2ccccc2c1)c1ccccc1O
Influenza A virus [3]
  Activity: Active

## CN(CCCc1ccccc1)C(=O)c1ccccc1O
Influenza A virus [1]
  Activity: Active

## O=C(N/N=C/c1ccc(Cl)cc1)c1ccccc1O
Influenza A virus [3]
  Activity: Active

## O=C(NCCCc1ccccc1)c1ccc2ccccc2c1O
Influenza A virus [1]
  Activity: Active

## O=C(NCCCCc1ccccc1)c1ccccc1O
Influenza A virus [3]
  Activity: Active

## O=C(NCCCc1ccccc1)c1nccc2ccccc12
Influenza A virus [1]
  Activity: Active

## O=C(Cc1ccccc1O)NCCc1ccccc1
Influenza A virus [1]
  Activity: Active

## O=C(NCCCc1ccccc1)c1ccccc1O
Influenza A virus [2]
  fold change (FC): 630
MDCK
  Activity: Non-toxic
Influenza A virus [1]
  log10 TCID50: 5.7

## O=C(CCc1ccccc1O)NCc1ccccc1
Influenza A virus [1]
  Activity: Active

## Nc1ccccc1C(=O)NCCCc1ccccc1
MDCK
  Activity: Non-toxic
Influenza A virus [1]
  Activity: Active
Influenza A virus [4]
  FC: >2

## O=C(NCCCc1ccccc1)c1ccc2ccccc2n1
Influenza A virus [1]
  Activity: Active

## O=C(NCCCc1ccccc1)c1ccccc1F
Influenza A virus [1]
  Activity: inactive

## Cc1ccccc1C(=O)NCCCc1ccccc1
Influenza A virus [2]
  fold change (FC): 158
Influenza A virus [1]
  log10 TCID50: 6.3

## N#Cc1ccccc1C(=O)NCCCc1ccccc1
Influenza A virus [1]
  Activity: Active

## O=C(CCc1ccccc1O)Nc1ccccc1
Influenza A virus [1]
  Activity: Active

## Nc1ccc(Cl)cc1C(=O)NCCCc1ccccc1
Influenza A virus [1]
  Activity: Active

## O=C(NCCCc1ccccc1)c1cc2ccccc2cc1O
Influenza A virus [1]
  Activity: Active

## O=C(N/N=C/c1ccccc1)c1ccccc1O
Influenza A virus [3]
  Activity: Active

## Nc1ccccc1C(=O)NCCOc1ccccc1
Influenza A virus [1]
  Activity: Active

## COc1ccc(/C=N/NC(=O)c2ccccc2O)cc1
Influenza A virus [3]
  Activity: Active

## COc1ccc(N)c(C(=O)NCCCc2ccccc2)c1
Influenza A virus [1]
  Activity: Active

## O=C(NCCCc1ccccc1)c1c(O)ccc2ccccc12
Influenza A virus [1]
  Activity: Active

## O=C(NCCCc1ccccc1)c1ccccc1Cl
Influenza A virus [1]
  Activity: Active

## O=C(NCCCc1ccccc1)c1ccccc1
Influenza A virus [2]
  fold change (FC): 50
Influenza A virus [1]
  log10 TCID50: 6.8

## O=C(N/N=C/c1ccc(O)cc1)c1ccccc1O
Influenza A virus [3]
  Activity: Active

## O=C(NCCCc1ccccc1)c1cccc(O)c1
Influenza A virus [2]
  fold change (FC): 200
Influenza A virus [1]
  log10 TCID50: 6.2

## O=C(NCCCc1ccccc1)c1ccccc1[N+](=O)[O-]
Influenza A virus [2]
  fold change (FC): 100
Influenza A virus [1]
  log10 TCID50: 6.5

## O=C(NCCCc1ccccc1)c1ccccc1I
Influenza A virus [1]
  Activity: Active

## O=C(NCCCc1ccccc1)c1cc2ccccc2cn1
Influenza A virus [1]
  Activity: Active

## O=C(NCCOc1ccccc1)c1ccccc1O
Influenza A virus [1]
  Activity: Active

## Nc1ccc(C(=O)NCCCc2ccccc2)c(O)c1
Influenza A virus [1]
  Activity: Active

## O=C(NCCc1ccccc1)c1ccccc1O
Influenza A virus [2]
  fold change (FC): 25
Influenza A virus [1]
  log10 TCID50: 7.1

## O=C(CCCc1ccccc1)Nc1ccccc1O
Influenza A virus [1]
  Activity: Active
